Experimental data as given in ChEMBL document CHEMBL5724801, “EUbOPEN Chemogenomics Library - Multiplex” (2024).
Several values for one entry are separate records, joined by “and”; a condition that tells them apart may be missing. Identical values can stand only once.

Test system: HEK-293T
Experiment: Multiplex assay against HEK293T
Format: toxicity, cell-based
Conditions: human
Method in brief: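 Four dyes were applied at seeding to live cells: Hoechst33342, BioTracker Green Microtubule Cytoskeleton Dye, MitoTracker Red and Annexin V Alexa Fluor 680. Imaging after compound addition used a CQ1 microscope at 37°C and 5% CO2. CellPathfinder machine-learning gating then sorted cells into Hoechst high-intensity objects or normal cells, normal cells into healthy, pyknosed or fragmented nuclei, and pyknosed cells into mitotic or apoptotic, with tubulin, mitochondrial-mass and membrane-permeability phenotypes given as per cents of healthy-nucleus cells.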

[1] = 12 h, 1 µM, compound concentration 1 uM
[2] = 12 h, 10 µM, compound concentration 10 uM
[3] = 24 h, 1 µM, compound concentration 1 uM
[4] = 24 h, 10 µM, compound concentration 10 uM
[5] = 48 h, 1 µM, compound concentration 1 uM
[6] = 48 h, 10 µM, compound concentration 10 uM

CCCn1c(=O)c2[nH]c(C3CCCC3)nc2n(CCC)c1=O [1,3-DIPROPYL-8-CYCLOPENTYLXANTHINE [DPCPX]]
Population Apoptotic (%) [1]: 35% and 54% | Population Fragmented Nuclei (%) [1]: 7% and 3% | Population Healthy Nuclei (%) [1]: 79% and 81% | Population Hoechst High Intensity Objects (%) [1]: 6% and 3% | Population Membrane Permeable-Phenotype (%) [1]: 0% | Population Mitochondria Different-Phenotype (%) [1]: 44% and 52% | Population Mitotic Cells (%) [1]: 64% and 45% | Population Normal (%) [1]: 93% and 96% | Population Pyknosed Nuclei (%) [1]: 12% and 14% | Population Tubulin-Different-Phenotype (%) [1]: 32% and 15% | Total Cell Count [1]: 443 and 361 | Population Apoptotic (%) [2]: 60% and 54% | Population Fragmented Nuclei (%) [2]: 12% and 7% | Population Healthy Nuclei (%) [2]: 68% and 75% | Population Membrane Permeable-Phenotype (%) [2]: 0% | Population Mitochondria Different-Phenotype (%) [2]: 58% and 68% | Population Mitotic Cells (%) [2]: 39% and 45% | Population Normal (%) [2]: 94% and 81% | Population Pyknosed Nuclei (%) [2]: 19% and 16% | Population Tubulin-Different-Phenotype (%) [2]: 51% and 45% | Total Cell Count [2]: 295 and 337 | Population Apoptotic (%) [3]: 26% and 28% | Population Fragmented Nuclei (%) [3]: 8% and 7% | Population Healthy Nuclei (%) [3]: 78% and 82% | Population Hoechst High Intensity Objects (%) [3]: 4% and 3% | Population Membrane Permeable-Phenotype (%) [3]: 1% and 0% | Population Mitochondria Different-Phenotype (%) [3]: 25% and 45% | Population Mitotic Cells (%) [3]: 73% and 71% | Population Normal (%) [3]: 95% and 96% | Population Pyknosed Nuclei (%) [3]: 13% and 10% | Population Tubulin-Different-Phenotype (%) [3]: 20% and 19% | Total Cell Count [3]: 610 and 403 | Population Apoptotic (%) [4]: 50% and 41% | Population Fragmented Nuclei (%) [4]: 8% and 7% | Population Healthy Nuclei (%) [4]: 76% and 79% | Population Membrane Permeable-Phenotype (%) [4]: 0% | Population Mitochondria Different-Phenotype (%) [4]: 43% and 55% | Population Mitotic Cells (%) [4]: 50% and 58% | Population Normal (%) [4]: 95% and 84% | Population Pyknosed Nuclei (%) [4]: 14% and 13% | Population Tubulin-Different-Phenotype (%) [4]: 40% and 31% | Total Cell Count [4]: 379 and 411 | Population Apoptotic (%) [5]: 33% and 39% | Population Fragmented Nuclei (%) [5]: 11% and 14% | Population Healthy Nuclei (%) [5]: 81% and 80% | Population Hoechst High Intensity Objects (%) [5]: 1% and 3% | Population Membrane Permeable-Phenotype (%) [5]: 1% and 0% | Population Mitochondria Different-Phenotype (%) [5]: 17% and 22% | Population Mitotic Cells (%) [5]: 66% and 60% | Population Normal (%) [5]: 98% and 96% | Population Pyknosed Nuclei (%) [5]: 7% and 5% | Population Tubulin-Different-Phenotype (%) [5]: 17% and 13% | Total Cell Count [5]: 957 and 593 | Population Apoptotic (%) [6]: 29% and 45% | Population Fragmented Nuclei (%) [6]: 14% | Population Healthy Nuclei (%) [6]: 76% and 75% | Population Hoechst High Intensity Objects (%) [6]: 3% and 7% | Population Membrane Permeable-Phenotype (%) [6]: 1% and 0% | Population Mitochondria Different-Phenotype (%) [6]: 37% and 36% | Population Mitotic Cells (%) [6]: 70% and 54% | Population Normal (%) [6]: 96% and 92% | Population Pyknosed Nuclei (%) [6]: 8% and 10% | Population Tubulin-Different-Phenotype (%) [6]: 30% and 23% | Total Cell Count [6]: 511 and 516

CCC(=N\O)/C(C)=C/c1ccc(F)cc1 [A-079]
Population Apoptotic (%) [1]: 11.21% and 9.93% | Population Fragmented Nuclei (%) [1]: 3.75% and 3.83% | Population Hoechst High Intensity Objects (%) [1]: 0% | Population Membrane Permeable-Phenotype (%) [1]: 0% and 2.86% | Population Mitochondria Different-Phenotype (%) [1]: 29.63% and 22.86% | Population Mitotic Cells (%) [1]: 88.79% and 90.07% | Population Normal (%) [1]: 100% | Population Pyknosed Nuclei (%) [1]: 31.1% and 77.05% | Total Cell Count [1]: 373 and 183 | Population Apoptotic (%) [2]: 7.79% and 9.52% | Population Fragmented Nuclei (%) [2]: 0.57% and 1.59% | Population Hoechst High Intensity Objects (%) [2]: 0.28% and 0.79% | Population Membrane Permeable-Phenotype (%) [2]: 0.51% and 0% | Population Mitotic Cells (%) [2]: 92.21% and 90.48% | Population Normal (%) [2]: 99.72% and 99.21% | Population Pyknosed Nuclei (%) [2]: 43.87% and 83.33% | Total Cell Count [2]: 352 and 127 | Population Apoptotic (%) [3]: 14.77% and 10.19% | Population Fragmented Nuclei (%) [3]: 4.65% and 2.11% | Population Healthy Nuclei (%) [3]: 80.21% and 41.05% | Population Hoechst High Intensity Objects (%) [3]: 0% | Population Membrane Permeable-Phenotype (%) [3]: 1.72% and 1.28% | Population Mitochondria Different-Phenotype (%) [3]: 15.02% and 6.41% | Population Mitotic Cells (%) [3]: 85.23% and 89.81% | Population Normal (%) [3]: 100% | Population Tubulin-Different-Phenotype (%) [3]: 7.73% and 3.85% | Population Apoptotic (%) [4]: 13.24% and 15.38% | Population Fragmented Nuclei (%) [4]: 1.47% and 1.14% | Population Healthy Nuclei (%) [4]: 73.48% and 39.77% | Population Hoechst High Intensity Objects (%) [4]: 0.18% and 0.56% | Population Membrane Permeable-Phenotype (%) [4]: 0.75% and 0% | Population Mitochondria Different-Phenotype (%) [4]: 16.04% and 8.57% | Population Mitotic Cells (%) [4]: 86.76% and 84.62% | Population Normal (%) [4]: 99.82% and 99.44% | Population Pyknosed Nuclei (%) [4]: 25.05% and 59.09% | Population Apoptotic (%) [5]: 8.9% and 17.46% | Population Fragmented Nuclei (%) [5]: 5.91% and 2.96% | Population Healthy Nuclei (%) [5]: 84.62% and 78.4% | Population Hoechst High Intensity Objects (%) [5]: 0% and 0.29% | Population Membrane Permeable-Phenotype (%) [5]: 6.52% and 3.4% | Population Mitochondria Different-Phenotype (%) [5]: 8.82% and 9.06% | Population Mitotic Cells (%) [5]: 91.1% and 82.54% | Population Normal (%) [5]: 100% and 99.71% | Population Pyknosed Nuclei (%) [5]: 9.47% and 18.64% | Population Apoptotic (%) [6]: 8.2% and 20.78% | Population Fragmented Nuclei (%) [6]: 3.08% and 0.64% | Population Healthy Nuclei (%) [6]: 85.54% and 50% | Population Hoechst High Intensity Objects (%) [6]: 0% and 0.64% | Population Membrane Permeable-Phenotype (%) [6]: 3.82% and 1.28% | Population Mitochondria Different-Phenotype (%) [6]: 18.43% and 25.64% | Population Mitotic Cells (%) [6]: 91.8% and 79.22% | Population Normal (%) [6]: 100% and 99.36%
